# Experimental data gathered from unrelated publications.
# Lines come from different studies, so protocols differ.
# CHEK2: Serine/threonine-protein kinase Chk2 (CHEK2, Homo sapiens, UniProt O96017)
# CHEK2 I157T: Serine/threonine-protein kinase Chk2 (CHEK2, Homo sapiens, UniProt O96017, I157T)
SMILES,target,assay,setting,measurement,value
CC(C)CC(=O)N1CCc2nc(-c3ccc(Br)cc3)nc(N(C)Cc3ccccc3)c2C1,CHEK2,"cell-free assay, competition with immobilised ligand",0.1 µM,remaining binding,100%
Cn1c2c(c3ccc(Cl)c(Cl)c31)C(C#N)C1(CCNCC1)NC2=O (racemic),CHEK2,"thermal stability, DSF",10 µM,ΔTm,0.2 °C
CN(C)C1CCN(CC#Cc2nn(C3CCCC3)c3nc(NCc4ccccc4)ncc23)C1 (stereo not drawn),CHEK2,"enzyme activity, inhibitor, FRET",1 µM,inhibition,7%
CCCOc1ccc(OC)c(F)c1C(=O)c1ccc(C(=O)N[C@@H]2CNC[C@H]2NC(=O)c2ccc3[nH]ncc3c2)cc1,CHEK2 I157T,"enzyme activity, inhibitor",10 µM,remaining activity,16%
Cn1c2c(c3ccc(Cl)c(Cl)c31)C(C#N)C(C)(C)NC2=O (stereo not drawn),CHEK2,"thermal stability, DSF",10 µM,ΔTm,0.2 °C
CN([C@@H]1CCc2c(CC(=O)O)c3ccccc3n2C1)S(=O)(=O)c1ccc(F)cc1,CHEK2,"cell-free assay, competition with immobilised ligand",1 µM,remaining binding,100%
Cc1cc(NC(=O)c2cccc3cc(-c4cccc5[nH]nc(N)c45)ccc23)ccc1F,CHEK2,"enzyme activity, inhibitor",0.1 µM,activity vs control,102%
CN(C)CC#Cc1ccc(OCCCc2sc(N3CCc4cccc(C(=O)Nc5nc6ccccc6s5)c4C3)nc2C(=O)O)c(F)c1,CHEK2,"cell-free assay, competition with immobilised ligand",1 µM,remaining binding,100%
O=C1NC(=O)c2cc(Nc3ccc(F)cc3)c(Nc3ccc(F)cc3)cc21,CHEK2,cell-free assay,0.5 µM,remaining signal,94.3%
CN1CCC2(CC1)NC(=O)c1c(c3ccc(Cl)c(Cl)c3n1C)C2C#N (racemic),CHEK2,"thermal stability, DSF",10 µM,ΔTm,-0.3 °C
CCN(CC)CCNC(=O)c1c(C)[nH]c(/C=C2\C(=O)Nc3ccc(F)cc32)c1C,CHEK2,cell-free assay,0.5 µM,remaining signal,7.13%
CCCOc1ccc([C@H]2[C@H](C(=O)O)[C@@H](c3ccc4c(c3)OCO4)CN2CC(=O)Nc2c(CC)cccc2CC)cc1,CHEK2,"cell-free assay, competition with immobilised ligand",1 µM,remaining binding,88%
Oc1cccc(-c2nc(N3CCOCC3)c3oc4ncccc4c3n2)c1,CHEK2,cell-free assay,0.5 µM,remaining signal,90.4%
Cn1c2c(Cl)c(Cl)ccc2c2cc[nH]c(=O)c21,CHEK2,"thermal stability, DSF",10 µM,ΔTm,0.2 °C
CC(=O)C1=C(C)N(c2cccc(C(F)(F)F)c2)C(=O)N[C@@H]1c1ccc(C#N)nc1,CHEK2,"cell-free assay, competition with immobilised ligand",1 µM,remaining binding,85.6%
COc1cc2nccc(Oc3ccc(NC(=O)Nc4ccc(F)cc4F)c(F)c3)c2cc1OC,CHEK2,"thermal stability, DSF",10 µM,ΔTm,5 to 10 °C
Cc1noc([C@H]2C[C@@H](c3ccc(C(F)(F)F)cc3)CN(C(=O)N3CCS(=O)(=O)C3)C2)n1,CHEK2,"cell-free assay, competition with immobilised ligand",1 µM,remaining binding,100%
Cn1c2c(Cl)c(Cl)ccc2c2cn[nH]c(=O)c21,CHEK2,"thermal stability, DSF",10 µM,ΔTm,-0.4 °C
CCOCCn1cc(C(=O)Nc2ccc(-n3nc(-c4cccnc4)cc3C(F)(F)F)cn2)ccc1=O,CHEK2,"cell-free assay, competition with immobilised ligand",1 µM,remaining binding,0%
CNC(=O)c1cc(Oc2ccc(NC(=O)Nc3ccc(Cl)c(C(F)(F)F)c3)cc2)ccn1,CHEK2,"enzyme activity, inhibitor",10 µM,inhibition,6%
Cc1cnc(NC2CCOCC2)nc1-n1cnc(C(=O)NC(CN)c2cc(F)cc(Cl)c2)c1 (stereo not drawn),CHEK2 I157T,"enzyme activity, inhibitor, radiometric",1 µM,remaining activity,82%
Cn1c2c(c3ccc(Cl)c(Cl)c31)C(C#N)C1(CCCC1)NC2=O (stereo not drawn),CHEK2,"thermal stability, DSF",10 µM,ΔTm,0 °C
CS(=O)(=O)N1CCCC(NC(=O)[C@H](CCC2CCCCC2)NC(=O)c2ccc(CNc3ncnc4c3nnn4-c3ccccc3)cc2)C1 (stereo partly drawn),CHEK2,"cell-free assay, competition with immobilised ligand",0.1 µM,remaining binding,100%
COc1cc(Nc2c(C#N)cnc3cc(OCCCN4CCN(C)CC4)c(OC)cc23)c(Cl)cc1Cl,CHEK2,cell-free assay,0.5 µM,remaining signal,21.7%
CCC1(CC)NC(=O)c2c(c3ccc(Cl)c(Cl)c3n2C)C1C#N (stereo not drawn),CHEK2,"thermal stability, DSF",10 µM,ΔTm,-0.2 °C
Cc1ccc(Nc2nccc(N(C)c3ccc4c(C)n(C)nc4c3)n2)cc1S(N)(=O)=O,"Serine/threonine-protein kinase Chk2 (CHEK2, Homo sapiens, UniProt O96017, R145W)","enzyme activity, inhibitor",10 µM,inhibition,28%
N#CCCc1ccc2c(c1)-c1[nH]c3ccc([N+](=O)[O-])cc3c1CC(=O)N2,CHEK2,cell-free assay,0.5 µM,remaining signal,12.6%
